# Casp6 inh – blocks human caspase-6 cleavage activity; purified caspase-6, Z-VEID-R110 cleavage fluorescence; P55212; AID 686996; 350,000 compounds, 0.53% hits; inhibition, % at 12.5 µM;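 active means mean inhibition across replicates at least about 35%, with every replicate also reaching that limit, limit read from the data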;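 further: 0% = median of neutral control wells and 100% = no fluorescence left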
# ARFGAP1 inh – inhibits rat ARF GTPase activating protein 1; Q62848; Arfgap1-stimulated ARF1 GTP hydrolysis, GDP FP detection; inhibition, % at 16.5 µM; 360,000 compounds, 0.26% hits; AID 651572;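 active means inhibition above a per-plate limit, mean inhibition of low control wells plus 3 SD, cut at about 25% in these data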;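 further: 0% = DMSO wells with enzyme and 100% = wells lacking Arfgap1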
# Target sequence (Q62848 1-136 limits assumed): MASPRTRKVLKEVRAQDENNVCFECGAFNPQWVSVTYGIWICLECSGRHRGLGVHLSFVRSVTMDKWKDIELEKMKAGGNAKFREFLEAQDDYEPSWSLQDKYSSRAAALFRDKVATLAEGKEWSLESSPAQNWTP
#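 Material: rat Arfgap1 catalytic domain, aa 1-136; also added: human ARF1(Δ1-17)-GTP substrate; compound dosing: one concentration, 16.5 µM, DMSO 1.26%; incubation: GTP hydrolysis reaction 2 h at 25 °C; measured by: Tracer-displacement fluorescence polarization with EDTA stop, 620/688 nm; evaluation: % inhibition from polarization; repeats: one replicate per compound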
# ASAP1 GAP inh – ASAP1 ArfGAP inhibition | ASAP1-stimulated ARF1 GTP hydrolysis, GDP FP detection | AID 624377 | inhibition, % at 16.5 µM | 360,000 compounds, 0.19% hits; in the data active means inhibition above about 25%;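 further: 0% = vehicle with enzyme and substrate and 100% = no enzyme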
# Target sequence (Q9ULH1 325-724 limits assumed): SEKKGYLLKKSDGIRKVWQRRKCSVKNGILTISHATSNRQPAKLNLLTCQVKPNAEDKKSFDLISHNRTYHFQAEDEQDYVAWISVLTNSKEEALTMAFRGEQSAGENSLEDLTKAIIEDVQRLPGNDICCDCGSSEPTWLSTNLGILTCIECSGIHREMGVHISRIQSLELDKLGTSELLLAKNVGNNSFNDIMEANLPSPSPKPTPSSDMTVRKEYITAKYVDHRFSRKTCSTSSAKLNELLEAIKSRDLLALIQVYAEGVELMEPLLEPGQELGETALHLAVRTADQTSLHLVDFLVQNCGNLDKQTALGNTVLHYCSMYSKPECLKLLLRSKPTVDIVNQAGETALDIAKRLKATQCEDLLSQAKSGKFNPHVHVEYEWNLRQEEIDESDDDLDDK
# LEDGF integ inh – blocks HIV-1 LEDGF/p75-dependent DNA integration; TR-FRET IN-LEDGF/p75 DNA integration, Eu/Cy5; inhibition, % at 3.7 µM; 370,000 compounds, 0.64% hits;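 active means inhibition above the screen-wide mean plus 3 SD, cut at about 13% in these data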;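 further: signal is the Cy5 over europium emission ratio at 671 and 618 nm; 0% = plate median of compound wells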
# TDP2 inh – TDP2 (human) inhibition, absorbance primary screen | recombinant TDP2, T5PNP hydrolysis, p-nitrophenol absorbance 415 nm | inhibition, % at 12.8 µM | 370,000 compounds, 0.34% hits;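 active means inhibition above the mean of all tested compounds plus 3 SD, set per campaign, cut at about 25% in these data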;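 further: 0% = DMSO with enzyme and 100% = buffer with substrate but no TDP2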
#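 Assay system: Recombinant human TDP2 | Quantity: 120 nM TDP2 per well | Incubation: 2 h at 37 °C | Signal: Epi absorbance | Evaluation: Percent inhibition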
# IN multimer act – activates HIV-1 integrase multimerization in LEDGF counter-screen | TR-FRET HIV-1 integrase multimerization, biochemical | AID 1053131 | 2,000 compounds, 17% hits | activation, % at 7.7 µM | shares compounds with LEDGF integ inh; in the data active means activation above about 8.9%
# TRFRET interf – optically interferes with TR-FRET readout in LEDGF counter-screen; TR-FRET optical interference counterscreen, HIV-1 IN multimerization; 2,000 tested, under 10 active; inhibition, % at 7.7 µM; shares compounds with LEDGF integ inh;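 active means inhibition above the mean over all tested compounds plus 3 SD, which no compound reached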;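 further: 0% = integrase with antibodies and DMSO and 100% = antibodies without integrase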
# IN-LEDGF confirm – confirmation of HIV-1 LEDGF/p75-dependent integration inhibitors; inhibition, % at 3.7 µM; 2,000 compounds, 36% hits; shares compounds with LEDGF integ inh; TR-FRET LEDGF/p75-dependent HIV-1 integration, biochemical; in the data active means inhibition above about 14%
# Active calls of the source: *; . = not tested or not shown. Shown are actives, neighbours in structure and some others; about 1.3% of the full set was active somewhere.
SMILES,Casp6 inh,ARFGAP1 inh,ASAP1 GAP inh,LEDGF integ inh,TDP2 inh,IN multimer act,TRFRET interf,IN-LEDGF confirm
COCCCNC(=O)C(=O)Nc1cc2c3c(c1)CCC(=O)N3CCC2,1,-5,-6,-3,-16,.,.,.
CCOC(=O)c1cnc(SCC(=O)NNC(=O)c2ccco2)nc1N,2,-14,4,72*,-3,1,-3,-5
CC1(OC(=O)CCc2ccccc2)C(=O)C=C2C=C(c3ccc(C#N)cc3)N(Cc3ccccc3)C=C2C1=O (stereo unspecified),7,-7,-4,0,-6,.,.,.
O=C(NNC(=O)C1CCN(S(=O)(=O)c2ccc(Cl)cc2)CC1)c1ccc(Cl)cc1,.,-2,-4,84*,4,0,2,6
Cc1cc(C)c(OC2(c3ccccc3)OC(=O)c3ccccc32)c(C)c1 (stereo unspecified),.,-3,1,31*,2,3,-9,-5
NS(=O)(=O)c1ccc2c(c1)C(=NO)c1cc(S(N)(=O)=O)ccc1-2,2,12,-2,-2,9,.,.,.
Cc1cc(/C=C2\SC(=O)NC2=O)c(C)n1-c1ccc(N(C)C)cc1,-1,-1,-12,42*,1,2,-6,-1
O=C1CC(=O)N(Cc2ccco2)C(=O)N1,.,-8,6,89*,16,18*,-90,87*
COc1cc(CCC(=O)OCC(=O)Nc2ccc(F)cc2F)cc(OC)c1OC,0,6,-15,2,6,.,.,.
Cc1cc(C)c(S(=O)(=O)c2cccc(C)c2C)c(=O)[nH]1,2,2,0,1,2,.,.,.
CCCCn1c(NC(=O)c2ccccc2)nc2ccccc21,.,-5,7,26*,-25,-1,7,25*
Cc1cccc(S(=O)(=O)NC(=O)C2(C)CCN2C(=O)c2ccc(C3CCCCC3)cc2)c1 (stereo unspecified),2,3,-6,0,-8,.,.,.
Cc1ccc(-c2c(C(=O)O)c(C(=O)O)c3n2CSC3)cc1,6,5,-15,14*,9,0,-1,-5
Cc1ccc(C)c(N2CCN(C(=O)c3ccc4nc(-c5ccco5)c(-c5ccco5)nc4c3)CC2)c1,.,-13,-10,40*,-8,4,-14,22*
CC1(C(=O)NS(=O)(=O)C2CC2)CCN(C(=O)COc2ccc(Cl)cc2Cl)C1 (stereo unspecified),2,0,-1,14*,-3,-2,10,1
COCCNC(=O)C1(S(=O)(=O)c2ccccc2)CC=CC1,1,-3,-14,24*,-13,0,0,0
CC(C)(C)c1ccc(-c2c(C(=O)O)c(C(=O)O)c3n2CSC3)cc1,29,-11,-2,8,-2,.,.,.
Nc1cnc(Br)cc1Br,.,9,4,0,0,.,.,.
CCOC(=O)[C@]12CCC=C1N(Cc1ccc(Cl)cc1Cl)C(=O)[C@H](CC(=O)NCCC(C)C)C2,0,-1,-30,-3,-6,.,.,.
O=C(NCCc1ccccc1)C1C(=O)Nc2ccccc2C(=O)N1C1CCCCC1 (stereo unspecified),0,10,-4,3,0,.,.,.
O=C(Nc1ccccc1)/C(=C\c1ccccc1)NC(=O)c1ccco1,3,-4,8,3,9,.,.,.
CCNc1nc(NC(C)C)nc(N(C#N)CC(=O)OC)n1,-2,5,-11,18*,3,-1,4,2
c1ccc(-n2c(-c3ccco3)nnc2-c2ccco2)cc1,.,-4,-8,-1,8,.,.,.
CC(CCc1ccccc1)NC(=O)CN1CCc2ccccc2C1 (stereo unspecified),1,2,-18,15*,-15,-2,7,-7
O=C(c1ccccc1)c1ccc2nc(-c3ccco3)c(-c3ccco3)nc2c1,11,-8,-2,18*,15,2,-6,35*
SMILES,Casp6 inh,ARFGAP1 inh,ASAP1 GAP inh,LEDGF integ inh,TDP2 inh,IN multimer act,TRFRET interf,IN-LEDGF confirm
O=C1C=C(O)CC(c2ccco2)C1 (stereo unspecified),.,-4,-7,38*,-7,2,-8,21*
CCOC(=O)C1Nc2ccc(C(=O)O)cc2C2C=CCC12 (stereo unspecified),23,-3,-6,67*,20,45*,-162,60*
CC1=NN(c2ccccc2)C(=O)/C1=C/N(C)C,3,5,9,-3,10,.,.,.
C/C(=N\NC(=O)c1ccccc1[N+](=O)[O-])c1ccc(Br)s1,-1,4,4,59*,-4,-1,4,-7
N#Cc1c(SCC(=O)Nc2nncs2)sc2c(O)cc(=O)[nH]c12,84*,8,0,20*,21,29*,-146,26*
O=C(N/N=C/c1ccc(N2CCOCC2)cc1)C1CC1,0,-2,-6,-1,9,.,.,.
Cc1ccc(S(=O)(=O)N(Cc2cccc(Cl)c2)C(=O)N2CCN(C)CC2)cc1,-1,-2,5,-1,-1,.,.,.
CC1=CC(c2ccccc2)=NS(=O)(=O)N1,0,7,1,-1,3,.,.,.
Cc1ccc(/C=C2/CNC/C(=C/c3ccc(C)cc3)C2=O)cc1,-2,1,6,92*,4,3,-11,7
O=C(Nc1c(-c2ccccc2)[nH][nH]c1=O)c1ccc2ccccc2c1,8,8,13,-2,8,.,.,.
COc1ccc(Cl)cc1NC(=O)CN(C)CC(=O)NC(C)c1ccccc1 (stereo unspecified),-4,4,-2,-6,-9,.,.,.
O=C(N/N=C/C=C/c1ccco1)c1cnccn1,22,-10,-5,26*,-11,3,-13,20*
CCc1ccccc1OCC(=O)Nc1cccc(S(=O)(=O)NCc2ccco2)c1,4,-2,1,-2,-5,.,.,.
CNc1ccc(Br)cc(C(=O)/C=C/c2ccc3c(c2)OCO3)c1=O,.,5,0,19*,0,7,-25,36*
CC(Oc1ccc2c(-c3ccccc3)cc(=O)oc2c1)C(=O)NC(Cc1c[nH]c2ccc(O)cc12)C(=O)O (stereo unspecified),14,3,-17,0,-3,.,.,.
CCc1ccc(NC(=O)COC(=O)/C=C/c2ccco2)cc1,32,-16,8,27*,-2,2,-9,0
CCOC1=C2[C@@H](CN(S(=O)(=O)c3ccccc3C)[C@H]2c2ccc(Cl)cc2)[C@H]2C(=O)N(c3ccccc3)C(=O)[C@H]2C1,0,0,-4,37*,1,1,-3,-9
O=[N+]([O-])c1cccc(/C=C/c2ccncc2)c1,1,-2,18,19*,15,0,1,0
Cc1cccc(NC(=O)COC(=O)c2ccc([N+](=O)[O-])o2)c1C,0,-11,-6,-2,14,.,.,.

# Bioassay records: PubChem BioAssay, several laboratories
